# In the library only some 3.4% were active in any assay of this set; here they are far more common.
# Redox H2O2 prof – compounds producing H2O2 with reducing agent – biochemical, NIH compound library profiling, artefact control for MLSCN library redox annotation, primary screen; DTT-dependent redox cycling H2O2, phenol red/HRP absorbance; 100% = 100 µM peroxide control, 0% = buffer; activation, % at 10 µM; 200,000 compounds, 0.03% hits; AID 878, 2007;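 active = activation of at least 50% relative to the plate's high and low controls in the primary single-dose screen; inactive = activation below 50%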;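 note: compound incubated with DTT at 0.8 mM final as the reducing agent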
# PKD1 inh – inhibitors of human PKD1 kinase, biochemical, fluorescence polarization. 200,000 compounds, 0.056% hits. PKD1 kinase fluorescence polarization assay. inhibition, % (concentration not given with the values); in the data active = inhibition above about 50%
# Target sequence (Q15139 whole entry, looked up): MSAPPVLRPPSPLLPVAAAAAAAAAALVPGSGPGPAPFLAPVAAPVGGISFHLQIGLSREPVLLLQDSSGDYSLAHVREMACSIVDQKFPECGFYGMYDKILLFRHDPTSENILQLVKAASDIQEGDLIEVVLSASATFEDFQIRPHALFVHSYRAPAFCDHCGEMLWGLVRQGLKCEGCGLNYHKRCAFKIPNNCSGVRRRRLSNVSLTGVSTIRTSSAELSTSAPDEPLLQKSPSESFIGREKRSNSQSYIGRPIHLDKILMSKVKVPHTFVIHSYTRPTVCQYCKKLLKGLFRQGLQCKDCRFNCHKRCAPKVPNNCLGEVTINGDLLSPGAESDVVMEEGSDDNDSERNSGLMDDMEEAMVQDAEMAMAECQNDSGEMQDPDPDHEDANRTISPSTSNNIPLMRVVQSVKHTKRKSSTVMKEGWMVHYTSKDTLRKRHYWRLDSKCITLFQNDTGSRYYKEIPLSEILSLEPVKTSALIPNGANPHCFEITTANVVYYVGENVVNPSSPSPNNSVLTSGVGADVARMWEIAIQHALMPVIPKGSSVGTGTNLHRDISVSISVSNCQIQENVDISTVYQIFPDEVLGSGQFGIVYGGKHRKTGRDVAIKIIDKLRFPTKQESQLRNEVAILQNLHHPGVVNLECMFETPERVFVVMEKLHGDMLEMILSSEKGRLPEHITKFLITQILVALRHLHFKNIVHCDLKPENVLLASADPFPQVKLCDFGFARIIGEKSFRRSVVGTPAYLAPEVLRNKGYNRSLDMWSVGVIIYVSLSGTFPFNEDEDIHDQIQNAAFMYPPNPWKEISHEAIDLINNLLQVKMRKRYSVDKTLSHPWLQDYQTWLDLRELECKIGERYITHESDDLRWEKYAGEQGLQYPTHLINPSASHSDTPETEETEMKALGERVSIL
# p97 inhibitor – inhibitors of human p97 ATPase, primary screen, biochemical; Transitional endoplasmic reticulum ATPase (Homo sapiens), P55072; recombinant p97 ATPase, Kinase-Glo ATP luminescence, 3 h; inhibition, % at 8 µM; 220,000 compounds, 0.42% hits; in the data active = inhibition above about 15%;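 note: 0% = DMSO vehicle and 100% = wells lacking enzyme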
# ROMK primary – ROMK potassium channel modulators, primary screen, cell-based, thallium flux, MLSMR library. Tet-inducible ROMK, thallium flux fluorescence; actives lie on both sides. ATP-sensitive inward rectifier potassium channel 1 (Homo sapiens), P48048. 130,000 compounds, 2% hits. AID 1918, 2009. B-score at 10 µM;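 active = signal ratio slope over the read window, or its plate-corrected B-score, at least 3 SD from the plate mean, either direction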;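 note: B-score of the F/F0 ratio slope over 7 to 12 s after thallium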
# KCC2 mod – KCC2 cotransporter modulators, thallium flux, primary screen, cell-based, HEK293 KCC2, FluoZin-2 fluorescence, MLSMR; Solute carrier family 12 member 5 (Homo sapiens), Q9H2X9; KCC2 cells, thallium flux FluoZin-2 fluorescence; B-score of Tl+ flux slope (higher = more flux/activation; lower = inhibition) at 10 µM; 190,000 compounds, 2.2% hits; AID 1456, 2008;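 active = thallium flux slope and its plate-corrected score both differing from the plate sample mean at a set confidence after two filtering rounds, in either direction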;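 note: slope of fluorescence scaled to starting intensity during 10 to 20 s after thallium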
# MDM2 E3 inh – MDM2-luciferase reporter signal enhancers, primary screen, MDM2 E3 ligase inhibitor project, cell-based, luminescence, 1536-well | E3 ubiquitin-protein ligase Mdm2 (Homo sapiens), Q00987 | cell-based MDM2 ubiquitination luciferase reporter, 2 h; 0 = plate control, 100 = twice control, blank-subtracted | signal enhancement, % at 5 µM | 210,000 compounds, 0.11% hits | AID 1230, 2008;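 active = signal enhancement of 30% or more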;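 note: luminescence tracks abundance of the self-degrading MDM2-luciferase fusion protein; higher signal means inhibition of MDM2 E3 ligase activity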
#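 system = mammalian cells stably expressing self-ubiquitinating, self-degrading MDM2 E3–luciferase fusion | quantity = 2000 cells per well seeded | incubation = 4 h cell settling then 2 h compound exposure, 37 °C | signal = SteadyLite luminescence, 15 min reagent step | benchmarks = plate control and blank wells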
# ROMK retest – ROMK channel modulator hit retest, confirmation, cell-based, thallium flux, duplicate, resupplied hits; fluorescence ratio; stronger effect = lower value; shares compounds with ROMK primary; 3,000 compounds, 54% hits; normalized thallium flux (F/F0 slope) at 10 µM; AID 1917, 2009;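 active = Flux at 10 µM at least 3 SD below or above vehicle control mean in one or both replicates; inconclusive = no clear call, values can overlap the other calls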
# * hit, by the source's call; ? = inconclusive; . = no result shown.
SMILES,Redox H2O2 prof,PKD1 inh,p97 inhibitor,ROMK primary,KCC2 mod,MDM2 E3 inh,ROMK retest
CCCn1c(SCC(=O)Nc2ccccc2N2CCCCC2)nc2c1c(=O)n(C)c(=O)n2C,2,8,-8,-2.6*,0.0064,-4,0.064*
O=C(O)CCC(=O)Nc1ccc(NC(=O)c2ccc(Cl)cc2Cl)c(Cl)c1,-1,-3,3,0.99,-0.72,5,.
CCCCOC(=O)CCNc1n[nH]c(=O)[nH]c1=O,-1,-7,2,.,-0.36,-24,0.087
COc1ccc(OC)c(C2=C[N+](=O)C(C)(C)C(C)(C)N2[O-])c1,1,-1,2,4.6*,-0.78,-14,0.088
O=C(Nc1cccc([N+](=O)[O-])c1)c1ccc2c(c1)OCCO2,0,-7,5,-1.7,-0.029,-22,.
Cc1ccc(-n2cccc2/C=C2/C(=N)N3C(=NC2=O)SN=C3S(C)(=O)=O)cc1Cl,0,9,-4,.,-2.2,5,0.075
CCOC(=O)N1CCC(NC(=O)c2cc(S(=O)(=O)N3CCCC3)cn2C)CC1,0,13,0,.,.,-3,.
O=C(N/N=C/c1ccco1)c1cc(=O)[nH]c2ccccc12,0,1,5,0.31,-0.052,3,.
CC(=O)NNC(=S)NC(=O)c1ccccc1,0,0,0,0.23,-0.055,-23,.
C=C(C)Cn1c(SCC(=O)N/N=C/c2c(O)ccc3ccccc23)nc2ccccc2c1=O,0,-4,4,0.77,-3.4,6,.
C#CCOCCOCCOCCNc1nc(N2CCOCC2)nc(N2CCN(C(=O)[C@H](Cc3cc4ccccc4[nH]3)n3cc([C@@H](N)CC(C)C)nn3)CC2)n1,0,-10,2,.,-0.019,.,.
CC(=O)Nc1cccc2c1C(=O)N(c1ccc(C)cc1)C2=O,-1,-1,-1,-2.7*,-0.26,-3,0.076
O=C1c2cccc3c(N4CCCCC4)ccc(c23)C(=O)N1c1cccc(O)c1,0,-9,4,-3.6*,0.58,-3,?
OCC[C@H]1C[C@H](O)[C@@H](O)[C@@]2(CCCCO2)O1,0,-9,4,-0.17,0.65,.,.
CNC(=O)CCCc1nc(-c2ccccc2Cl)no1,0,-4,2,3.1*,.,-23,0.072
Cc1ccc(C(=O)NNC(=S)Nc2cccc(Cl)c2Cl)cc1[N+](=O)[O-],0,7,3,4.3*,.,-6,0.091
CCOc1ccccc1N(CC(=O)Nc1cccnc1)S(C)(=O)=O,0,-4,5,1.1,.,-22,.
COc1cccc(/C=C/C(=O)c2c(O)cc(C)oc2=O)c1O,0,0,1,-5.9*,-0.63,12,0.057*
O=C(CSc1nnc(-c2ccco2)o1)c1ccccc1,2,11,1,.,-0.22,-14,0.074
CCCCN(C(=O)c1cccc2c(=O)c(C)c(-c3ccccc3)oc12)c1ccccc1,0,-6,2,-3.7*,-1.3,7,0.063*
Cc1cc(C(=O)COc2ccc(F)cc2Br)c(C)n1C,0,7,1,-1.9*,-0.8,4,?
O=C(CCCCCNC(=S)Nc1ccc(Cl)cc1)C[N+](=O)[O-],-2,-2,5,0.61,0.46,-4,.
NS(=O)(=O)c1ccc(CCNC(=S)NC2CCCCC2)cc1,.,.,1,.,0.91,1,.
O=C(CSC1CN(C(c2ccccc2)c2ccccc2)C1)N/N=C/c1ccc(Cl)cc1Cl,.,.,-3,.,-0.047,-9,.
Cc1cc(C)nc(CCNC(=O)c2cc(COc3c(F)cccc3F)on2)n1,1,2,1,0.94,.,-13,.
SMILES,Redox H2O2 prof,PKD1 inh,p97 inhibitor,ROMK primary,KCC2 mod,MDM2 E3 inh,ROMK retest
COc1cccc(C(c2nnnn2Cc2ccccc2)N2CCN(C3CCCC3)CC2)c1OC (stereo not given),0,-12,-7,-4.8*,0.7,.,0.054*
CCOC(=O)N/N=C/c1ccccc1F,-4,1,0,-14*,-0.33,6,0.075
O=C(O)c1cccc(NC(=S)NC(=O)c2ccc(-c3ccc(Cl)cc3)o2)c1,7,-10,3,2.1*,-1.4,-3,0.083
O=C(Nc1ccc(F)cc1)c1nn(-c2ccccc2)c(=O)cc1Cl,0,-3,5,-3.3*,-2.6,-20,0.066*
COc1cccc(N2CC(O)=C(c3nc4ccccc4s3)C2=N)c1,0,-8,6,3.3*,1,17,?
O=C(CC1SC(=O)N(c2ccccc2)C1=O)Nc1ccc(Br)cc1 (stereo not given),.,.,4,.,-1.3,-7,.
COc1ccc(S(=O)(=O)N2CCOCC2)cc1NC(=O)Cc1ccc(Cl)c(Cl)c1,0,-4,4,-1.7,-0.012,-6,.
Cc1cc2ccccc2n1CCNC(=O)c1cccs1,0,0,7,.,.,-20,0.069*
c1ccc(CN2C3=NCCN3c3ccccc32)cc1,0,-6,4,-0.21,0.0054,-8,.
O=C(Nc1nc2cc3c(cc2s1)OCO3)C1=COCCO1,0,-3,-22,2.5*,0.045,.,0.08
CCCc1[nH]c(=O)c(C#N)c2c1CCCC2,3,-5,5,.,0.22,-9,.
CC(C)N(Cc1nc2ccccc2[nH]1)C(C)C,-2,-4,0,.,0.086,-17,.
COc1cc(NC(C)=O)c2ncccc2c1[N+](=O)[O-],0,-3,5,-4.7*,0.24,0,0.046*
COc1ccc(CCNc2oc(COc3ccccc3Cl)nc2C#N)cc1OC,-1,-13,-8,.,-2.9,-16,0.067*
